The subject of test [1] is MCF7. The experiment in a line: Anticancer activity against human MCF7 cells by SRB method. The class given is functional. In short, it runs like this:
(§1)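 Growth inhibition over a panel of human cancer lines (lung, ovarian, oral, colon, prostate, cervix, breast). Value is the 50% growth-inhibition concentration, reported as the mean ± standard error of the mean of three determinations.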

For test [2], the system named is HOP-62. The experiment in a line: Anticancer activity against human HOP62 cells by SRB method. The test is classed as functional. Summed up: as §1
Test [3] can be described thus: Anticancer activity against human Gurav cells by SRB method. The test is classed as functional. In short, it runs like this:
as §1

Test [4] relates to A549. The experiment in a line: Anticancer activity against human A549 cells by SRB method. The test is classed as functional. In short, it runs like this:
as §1

The subject of test [5] is A2780. As to the kind of experiment: Anticancer activity against human A2780 cells by SRB method. The class given is functional. In short, it runs like this: as §1
The subject of test [6] is KB. As to the kind of experiment: Anticancer activity against human KB cells by SRB method. The class given is functional. In short, it runs like this: as §1
The test system of test [7] is COLO 205. The experiment in a line: Anticancer activity against human COLO205 cells by SRB method. The class given is functional. Summed up:
as §1

Test [8] relates to PC-3. As to the kind of experiment: Anticancer activity against human PC3 cells by SRB method. The test is classed as functional. In short, it runs like this: as §1
The subject of test [9] is SiHa. As to the kind of experiment: Anticancer activity against human SiHa cells by SRB method. The test is classed as functional. Summed up:
as §1

For test [10], the system named is MCF7. The experiment in a line: Cytotoxicity against human MCF7 cells assessed as reduction in cell viability at 4 uM after 24 hrs by MTT assay. The class given is functional, cell-based. Summed up: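 MCF-7 cells were seeded at 10,000 per well and left overnight, then treated with 4 µM compound for 24 h. MTT was added for 2 h at 37 °C, formazan was solubilized in extraction buffer, and OD was read at 570 nm. Untreated cells served as control. Three independent experiments, SD.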

The test system of test [11] is MCF7. As to the kind of experiment: Cell cycle arrest in human MCF7 cells assessed as accumulation at G0/G1 phase at 4 uM after 24 hrs using propidium iodide staining based flow cytometric analysis. The class given is functional. In short, it runs like this:
(§2)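 MCF-7 cells were seeded at 5 × 10^5 per 60 mm dish and grown for 24 h, then exposed to 4 µM compound for 24 h. Cells were trypsinized, fixed in ice-cold 70% ethanol at 4 °C for 30 min and treated with 1 mg/ml RNase at 37 °C for 30 min. They were stained with propidium iodide/citrate/Triton X-100, and DNA content was read on 20,000 events by flow cytometry. Three independent repeats.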

Test [12] relates to MCF7. The experiment in a line: Cell cycle arrest in human MCF7 cells assessed as accumulation at G0 phase at 10 uM after 24 hrs using propidium iodide staining based flow cytometric analysis (reference value: 1.27 +/- 0.08 %). The test is classed as functional.
In test [13] the test system is MCF7. As to the kind of experiment: Cell cycle arrest in human MCF7 cells assessed as accumulation at G1 phase at 10 uM after 24 hrs using propidium iodide staining based flow cytometric analysis (reference value: 47.64 +/- 1.49 %). The class given is functional.
Test [14] has as its system MCF7. As to the kind of experiment: Cell cycle arrest in human MCF7 cells assessed as accumulation at S phase at 10 uM after 24 hrs using propidium iodide staining based flow cytometric analysis (reference value: 12.92 +/- 1 %). The test is classed as functional.
Test [15] has as its system MCF7. As to the kind of experiment: Cell cycle arrest in human MCF7 cells assessed as accumulation at G2/M phase at 10 uM after 24 hrs using propidium iodide staining based flow cytometric analysis (reference value: 38.15 +/- 1.068 %). The class given is functional.
Test [16] has as its system MCF7. As to the kind of experiment: Downregulation of cyclin D1 protein expression in human MCF7 cells at 4 uM after 24 hrs by Western blot analysis. The class given is functional, cell-based. In short, it runs like this:
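MCF-7 cells at 80% confluency were treated with 4 µM compound for 24 h. Cells were lysed in RIPA buffer with protease inhibitors and protein was quantified by Bradford. 50 µg per lane was run on 12% SDS-PAGE and transferred to PVDF. Blots were probed overnight at 4 °C with rabbit polyclonal anti-cyclin D1, with β-actin as loading control, and detected by chemiluminescence.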

Test [17] concerns the target G1/S-specific cyclin-D1 (Homo sapiens) (UniProt P24385). The experiment in a line: Down regulation of Cyclin D1 promoter activity expressed in human MCF7 cells co-transfected with luciferase gene at 4 uM after 24 hrs by luciferase reporter gene assay. The class given is cell-based. Summed up: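 MCF-7 cells were transfected for 24 h with the cyclin D1 promoter (−1745) luciferase construct, which contains an NF-kB site. Cells were then treated with 4 µM compound (final) for a further 24 h, and lysate luciferase was measured by luminometer. Untransfected cells served as negative control and transfected untreated cells as control.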

Test [18] can be described thus: Down regulation of NF-kappaB activity expressed in human MCF7 cells transfected with NF-kB SEAP plasmid at 4 uM after 24 hrs by chemiluminescence-based luminometric analysis. The class given is cell-based. Summed up: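 MCF-7 cells were transiently transfected with the NF-kB SEAP plasmid using lipofectamine 2000. After 24 h, cells were treated with 4 µM compound for 24 h. Lysates were assayed with a chemiluminescent reagent and read by luminometry and by 30 min X-ray film exposure. Transfected untreated cells served as control.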

In test [19] the test system is MCF7. The experiment in a line: Induction of apoptosis in human MCF7 cells assessed as down regulation of Bcl2 expression at 4 uM after 24 hrs by ELISA. The test is classed as functional, cell-based. Summed up: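 MCF-7 cells were treated with 4 µM compound for 24 h. Lysates were added to Bcl2 antibody-coated wells, followed by biotinylated anti-human Bcl2 monoclonal antibody, and bound Bcl2 was detected with streptavidin-HRP (sandwich ELISA).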

The test system of test [20] is MCF7. As to the kind of experiment: Induction of apoptosis in human MCF7 cells assessed as down regulation of Bcl-xL expression at 4 uM after 24 hrs by Western blot.
The test system of test [21] is ZR-75-1. The experiment in a line: Anticancer activity against human ZR-75-1 cells by SRB method. The test is classed as functional. Summed up:
as §1

A short description of test [22]: Anticancer activity against human DWD cells by SRB method. The test is classed as functional. Summed up: as §1
Test [23] relates to MCF7. As to the kind of experiment: Cytotoxicity against human MCF7 cells assessed as reduction in cell viability at 2 uM after 24 hrs by MTT assay. The class given is functional, cell-based.
In test [24] the test system is MCF7. As to the kind of experiment: Induction of cell cycle arrest at G1 phase in human MCF7 cells at 4 uM after 24 hrs using propidium iodide staining based flow cytometric analysis. The test is classed as functional. In short, it runs like this:
as §2

Calls of active or inactive are those of the source. The rule behind the calls is not given here.

Sequence of G1/S-specific cyclin-D1 (Homo sapiens) (P24385 whole entry): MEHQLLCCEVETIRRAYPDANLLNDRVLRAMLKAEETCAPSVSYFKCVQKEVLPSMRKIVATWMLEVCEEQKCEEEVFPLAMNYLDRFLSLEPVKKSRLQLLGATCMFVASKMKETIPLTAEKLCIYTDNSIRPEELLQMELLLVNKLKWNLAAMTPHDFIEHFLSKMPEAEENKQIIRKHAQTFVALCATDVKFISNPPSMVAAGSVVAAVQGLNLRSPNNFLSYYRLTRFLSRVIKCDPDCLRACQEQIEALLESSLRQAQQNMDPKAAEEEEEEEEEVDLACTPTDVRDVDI

`COc1cc2c(cc1O)N=C[C@@H]1CCCN1C2=O`: the GI50 in test [1] was 0.17 µM; in test [2], 0.15 µM; in test [3], 0.16 µM; in test [4], 0.16 µM; in test [5], 0.14 µM; in [6], 0.17 µM. For the same molecule, the GI50 in test [7] was found to be 0.11 µM; in test [8], 0.2 µM; in test [9], 0.17 µM. Besides, the outcome in [10], in test [16], in test [17], in test [18], in test [19] and in [20] was Active. Further, the Activity in [11] stood at 71.1%; in test [12] it was 7.62%; in test [13], 61.81%; in [14], 9.67%; in test [15] it was 20.89%.

On to `COc1cc(/C=C/C(=O)c2cc(Cl)ccc2O)ccc1OCCCCCn1cc(COc2cc3c(cc2OC)C(=O)N2CCC[C@H]2C=N3)nn1`, for which the GI50 in test [21] was found to be 2.02 µM; in [1], 0.18 µM; in test [2], 2.28 µM; in test [3], 0.19 µM; in test [4], 2.09 µM; in test [5], 0.15 µM. Besides, the GI50 in test [22] is 2.3 µM; in [7], 0.1 µM; in test [8] it was 0.19 µM. In addition, in test [23], the outcome was inactive. Also, the Activity in test [11] is listed as 60.18%; in test [12], 10.75%; in [13], 60.56%; in test [14], 7.28%; in test [15], 22.06%. Also, the result in [24], in test [16], in [17], in test [18], in test [19] and in [20] was Active.

In the case of `COc1ccc(/C=C/C(=O)c2ccc(O)cc2)cc1O`, in test [10], the outcome was Active. Also, the Activity is reported as 64.11% in test [11]; 10.15% in test [12]; 51.61% in [13]; 6.55% in test [14]; 31.5% in [15].

Regarding `COc1cc(/C=C/C(=O)c2ccccc2O)ccc1OCCCn1cc(COc2cc3c(cc2OC)C(=O)N2CCC[C@H]2C=N3)nn1`, the GI50 stood at 2.2 µM in [21]; 2.4 µM in test [1]; 2.92 µM in test [2]; 2.31 µM in test [3]; 2.33 µM in test [4]; 0.17 µM in test [5]. Besides, the values for the GI50 in test [6], in [7] and in test [8] were 2.19 µM, 0.15 µM and 2.48 µM, respectively. Further, the result in [10], in test [24], in [16], in [17], in test [18] and in [19] was Active. Moreover, the outcome in test [20] was Active. Moreover, the outcome in [23] was inactive. Moreover, the Activity was determined as 76.87% in [11]; 12.06% in test [12]; 64.08% in test [13]; 9.52% in [14]; 14.32% in [15].

For the origin of these results see ChEMBL document CHEMBL1821554, “Synthesis and anticancer activity of chalcone-pyrrolobenzodiazepine conjugates linked via 1,2,3-triazole ring side-armed with alkane spacers” (2011).
